{"data": "Measured values gathered from unrelated publications", "target": "Adenosine receptor A1 (ADORA1, Homo sapiens, UniProt P30542)", "Sequence (P30542 1-326, as in one of the studies)": "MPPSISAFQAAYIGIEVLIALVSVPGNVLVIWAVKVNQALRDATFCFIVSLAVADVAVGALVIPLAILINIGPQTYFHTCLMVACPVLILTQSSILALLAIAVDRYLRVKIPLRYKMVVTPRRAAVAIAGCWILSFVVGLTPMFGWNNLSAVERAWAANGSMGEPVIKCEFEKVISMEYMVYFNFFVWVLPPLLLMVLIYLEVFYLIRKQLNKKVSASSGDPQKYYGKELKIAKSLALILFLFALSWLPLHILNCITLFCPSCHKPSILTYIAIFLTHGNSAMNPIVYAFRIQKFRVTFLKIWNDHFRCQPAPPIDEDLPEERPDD", "note": "Lines come from different studies, so protocols differ."}
{"Compound": "CNC(=O)[C@@]12C[C@@H]1[C@@H](n1cnc3c(NCc4cn(-c5ccc(F)c(N)c5)nn4)nc(Cl)nc31)[C@H](O)[C@@H]2O", "test": "ligand displacement, radioligand", "setting": "cell membranes", "measurement": "Ki", "result": "1.67 µM"}
{"Compound": "O[C@@H]1[C@H](O)CO[C@H]1n1cnc2c(NCc3cccc(I)c3)ncnc21", "test": "ligand displacement, radioligand", "setting": "cell membranes", "measurement": "Ki", "result": "2.08 µM"}
{"Compound": "OC[C@@]12C[C@@H]1[C@@H](n1cnc3c(NC(C4CCCCC4)C4CCCCC4)nc(Cl)nc31)[C@H](O)[C@@H]2O", "test": "ligand displacement, radioligand", "measurement": "Ki", "result": "1.9 µM"}
{"Compound": "CC(C)CN1CCCn2c1nc1c2c(=O)n(C)c(=O)n1C", "test": "ligand displacement, radioligand", "setting": "cell membranes", "measurement": "Ki", "result": "1.91 µM"}
{"Compound": "CNC(=O)[C@@]12C[C@@H]1[C@@H](n1cnc3c(NCc4cccc(C#CCCCc5cn(-c6ccc(F)c(N)c6)nn5)c4)nc(Cl)nc31)[C@H](O)[C@@H]2O", "test": "ligand displacement, radioligand", "setting": "cell membranes", "measurement": "Ki", "result": "0.64 µM"}
{"Compound": "CCNC(=O)C1OC(n2cnc3c(N)nc(NN=CC4CCC=CO4)nc32)C(O)C1O (centres unmarked)", "test": "ligand displacement, radioligand", "setting": "cell membranes", "measurement": "Ki", "result": "0.0764 µM"}
{"Compound": "CCCC[C@H](NC(=O)[C@H](C)c1c(C)[nH]c2ccc(O)cc12)c1ncc(-c2cc3ccccc3nc2OC)[nH]1", "test": "cell-free assay", "measurement": "IC50", "result": "2.73 µM"}
{"Compound": "COCCN(CCOC)C(=O)[C@@]12C[C@@H]1[C@@H](n1cnc3c(N)nc(Cl)nc31)[C@H](O)[C@@H]2O", "test": "ligand displacement, radioligand", "measurement": "Ki", "result": "0.998 µM"}
{"Compound": "CNC(=O)[C@@]12C[C@@H]1[C@@H](n1cnc3c(NCCc4ccc(O)c(OC)c4)nc(C#Cc4ccc(Cl)s4)nc31)[C@H](O)[C@@H]2O", "test": "cell-free assay, radioligand", "measurement": "Ki", "result": "0.043 µM"}
{"Compound": "CNC(=O)[C@@]12C[C@@H]1[C@@H](n1cnc3c(NCc4cccc(C#CCCCCCc5cn(-c6ccc(F)c(N)c6)nn5)c4)nc(Cl)nc31)[C@H](O)[C@@H]2O", "test": "ligand displacement, radioligand", "setting": "cell membranes", "measurement": "Ki", "result": "3.78 µM"}
{"Compound": "CCCCCCN1CCCn2c1nc1c2c(=O)n(C)c(=O)n1C", "test": "ligand displacement, radioligand", "setting": "cell membranes", "measurement": "Ki", "result": "3.8 µM"}
